Results on 1 compound are retold here after ChEMBL document CHEMBL1140884, “Oligodeoxyribonucleotide-based antagonists for Toll-like receptors 7 and 9” (2009).

In this assay the target is T1, Toll-like receptor 9 (Mus musculus) (UniProt Q9EQU3).
T1 sequence (whole entry): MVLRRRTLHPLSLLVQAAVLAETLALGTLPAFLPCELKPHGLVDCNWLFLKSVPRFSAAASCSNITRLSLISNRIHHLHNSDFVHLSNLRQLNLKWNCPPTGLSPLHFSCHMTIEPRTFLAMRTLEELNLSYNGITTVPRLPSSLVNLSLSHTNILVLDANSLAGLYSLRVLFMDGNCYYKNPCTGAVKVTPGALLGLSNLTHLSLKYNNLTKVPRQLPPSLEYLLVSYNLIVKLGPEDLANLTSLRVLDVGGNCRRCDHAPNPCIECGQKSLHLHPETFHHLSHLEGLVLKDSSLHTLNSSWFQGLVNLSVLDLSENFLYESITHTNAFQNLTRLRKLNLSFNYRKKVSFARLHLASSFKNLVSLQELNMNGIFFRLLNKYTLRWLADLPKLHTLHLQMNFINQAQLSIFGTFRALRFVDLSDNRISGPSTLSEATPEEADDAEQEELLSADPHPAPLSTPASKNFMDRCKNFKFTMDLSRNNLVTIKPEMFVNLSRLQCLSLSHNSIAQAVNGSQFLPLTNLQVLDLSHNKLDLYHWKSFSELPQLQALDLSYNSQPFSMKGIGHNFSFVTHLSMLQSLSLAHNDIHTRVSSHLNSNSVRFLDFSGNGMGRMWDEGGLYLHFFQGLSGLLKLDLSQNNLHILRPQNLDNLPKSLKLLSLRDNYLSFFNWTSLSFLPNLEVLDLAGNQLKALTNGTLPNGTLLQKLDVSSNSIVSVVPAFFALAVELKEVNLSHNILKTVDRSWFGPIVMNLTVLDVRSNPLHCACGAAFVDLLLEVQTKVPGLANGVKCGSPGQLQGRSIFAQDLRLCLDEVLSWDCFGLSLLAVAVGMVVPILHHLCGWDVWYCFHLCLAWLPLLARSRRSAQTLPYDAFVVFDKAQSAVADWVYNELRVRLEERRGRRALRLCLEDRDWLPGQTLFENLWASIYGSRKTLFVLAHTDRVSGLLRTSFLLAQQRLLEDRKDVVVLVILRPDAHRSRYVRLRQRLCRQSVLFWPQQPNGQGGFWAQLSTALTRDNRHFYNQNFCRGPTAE
In words: Antagonist activity at TLR9 in mouse J774 cells assessed as inhibition of 5'-TCTGACRTTCT-X-TCTTRCAGTCT-3'-induced NF-kappaB activation pretreated for 1 hr in presence of increasing levels of 5'-TCTGACRTTCT-X-TCTTRCAGTCT-3'. Format: functional, cell-based. In outline: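 Reversibility test: J774 cells were stimulated with varying doses of TLR9 agonist, with or without a fixed 10 µg/mL antagonist, for 1 h. Nuclear extracts were analysed for NF-κB by EMSA.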

Active and inactive are the calls of the source. The calls are words filed in the database; no cut-off is given here.

As for `CO[C@@H]1[C@H](OP(=O)(S)OC[C@H]2O[C@@H](n3ccc(N)nc3=O)C[C@@H]2OP(=O)(S)OC[C@H]2O[C@@H](n3ccc4c(=O)[nH]c(N)nc43)C[C@@H]2OP(=O)(S)OC[C@H]2O[C@@H](n3cc(C)c(=O)[nH]c3=O)C[C@@H]2OP(=O)(S)OC[C@H]2O[C@@H](n3cc(C)c(=O)[nH]c3=O)C[C@@H]2OP(=O)(S)OC[C@H]2O[C@@H](n3ccc(N)nc3=O)C[C@@H]2OP(=O)(S)OC[C@H]2O[C@@H](n3cc(C)c(=O)[nH]c3=O)C[C@@H]2OP(=O)(S)OC[C@H]2O[C@@H](n3ccc(N)nc3=O)C[C@@H]2OP(=O)(S)OC[C@H]2O[C@@H](n3cc(C)c(=O)[nH]c3=O)C[C@@H]2OP(=O)(S)OC[C@H]2O[C@@H](n3cnc4c(=O)[nH]c(N)nc43)C[C@@H]2OP(=O)(S)OC[C@H]2O[C@@H](n3cc(C)c(=O)[nH]c3=O)C[C@@H]2O)[C@@H](COP(=O)(S)O[C@H]2[C@@H](OC)[C@H](n3cnc4c(=O)[nH]c(N)nc43)O[C@@H]2COP(=O)(S)O[C@H]2C[C@H](n3cc(C)c(=O)[nH]c3=O)O[C@@H]2COP(=O)(S)O[C@H]2C[C@H](n3ccc(N)nc3=O)O[C@@H]2COP(=O)(S)O[C@H]2C[C@H](n3cc(C)c(=O)[nH]c3=O)O[C@@H]2COP(=O)(S)O[C@H]2C[C@H](n3cnc4c(N)ncnc43)O[C@@H]2COP(=O)(S)O[C@H]2C[C@H](n3cc(C)c(=O)[nH]c3=O)O[C@@H]2COP(=O)(S)O[C@@H]2C[C@@H](n3ccc(N)nc3=O)O[C@H]2CO)O[C@H]1n1cnc2c(N)ncnc21` (stereo partly specified), the outcome was inactive.
